High-throughput results as filed in PubChem BioAssay.
In the library only some 2.4% were active in any assay of this set; here they are far more common.
SR-BI uptake up = enhances SR-BI lipid uptake from DiI-HDL. activation, % at 12.5 µM. CHO ldlA[mSR-BI] cells, DiI-HDL uptake fluorescence, 3 h; 100 = double the neutral-control signal. AID 504775. 320,000 tested, 0.096% active;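 active = mean replicate activation of at least 60% and every replicate at or above 60%; inconclusive = mean or all-replicate condition met, but not both; inactive = mean below 60% and not all replicates reaching 60%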
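Assay system: LDL receptor-deficient CHO ldlA cells overexpressing murine SR-BI / Medium: BSA-supplemented, HEPES-buffered Ham's F12, pH 7.4 / Probe or stimulus: DiI-labelled HDL at 10 µg/mL final / Timing: compound with DiI-HDL co-incubation, 3 h at 37 °C / Technique: bottom-read cell fluorescence after medium removal, ex 550/em 595 nm / Measure: HDL uptake via cellular fluorescence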
SR-BI HDL uptake = blocks mouse SR-BI lipid uptake from DiI-HDL | Q61009 | ldlA[mSR-BI] CHO cells, DiI-HDL uptake fluorescence, 3 h | inhibition, % at 12.5 µM | 320,000 tested, 0.96% active | AID 488896;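 active = mean replicate inhibition of at least 70% and a set share of replicates each scoring 70 or more; inconclusive = meets just one of the two criteria; inactive = fails both criteria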
Target sequence (Q61009 whole entry, looked up): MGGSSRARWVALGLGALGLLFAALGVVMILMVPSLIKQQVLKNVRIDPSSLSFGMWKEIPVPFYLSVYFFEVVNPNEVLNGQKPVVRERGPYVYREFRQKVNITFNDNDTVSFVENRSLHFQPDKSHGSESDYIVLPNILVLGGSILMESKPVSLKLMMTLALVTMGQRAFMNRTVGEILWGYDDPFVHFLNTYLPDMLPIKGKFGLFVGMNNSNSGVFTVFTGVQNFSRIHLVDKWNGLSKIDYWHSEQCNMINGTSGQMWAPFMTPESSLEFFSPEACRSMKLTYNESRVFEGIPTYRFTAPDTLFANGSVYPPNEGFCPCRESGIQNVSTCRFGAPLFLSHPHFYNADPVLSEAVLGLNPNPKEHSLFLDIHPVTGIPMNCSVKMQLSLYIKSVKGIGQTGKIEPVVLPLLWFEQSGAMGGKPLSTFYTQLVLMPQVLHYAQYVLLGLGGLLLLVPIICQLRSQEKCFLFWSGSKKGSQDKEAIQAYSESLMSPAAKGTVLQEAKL
HTR2A ag = mouse HTR2A agonism via beta-arrestin recruitment; CHO-K1 mHTR2A beta-arrestin complementation, luminescence; percent of 30 µM serotonin response; activation, % at 7.6 µM; 360,000 tested, 0.66% active;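 active = activation above a run cutoff, the mean activation of all tested compounds plus 3 SD, cut at about 14% in these data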
Calb FLC = affects C. albicans growth with fluconazole. 300,000 tested, 0.57% active. AID 1979. growth inhibition, % (test concentration not listed). C. albicans CaCi-2 + fluconazole, Alamar Blue growth, 48 h;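 active = growth inhibition above about 58% in most replicates, limit read from the data, passing the limit was not always enough; inconclusive = exactly half the replicates above a set limit; inactive = most replicates below a set limit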;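 note: all wells also contain fluconazole at 8 µg/ml as a sub-toxic cotreatment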
Ins promoter up = MIN6 insulin promoter up-regulation; MIN6 insulin promoter-GFP reporter, high-content imaging; hits give high values; z-score at 5 µM; 190,000 tested, 0.3% active; AID 1625;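 active = z-score above 3 at 5 µM with at least 500 cells counted in the well; inconclusive = wells under 500 cells, flagged as cytotoxic or low count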
MIN6 prolif-1 = induces beta-cell replication in MIN6 cells; MIN6 cells proliferation, ATPlite luminescence, 48 h; cells starved in 0.2% serum; 100% = growth in 10% serum; proliferation, % at 10 µM; 330,000 tested, 0.29% active; AID 2380;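 active = compounds whose signal lies at least 3.5 SD above the mean of all wells on their plate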
MIN6 prolif-2 = confirmation of inducers of beta-cell replication in MIN6 cells | MIN6 beta-cell proliferation, ATPlite luminescence, 48 h; cells kept in 0.2% serum; scaled between 0.2% and 10% serum | 920 tested, under 10 active | proliferation increase, % at 50 µM | shares compounds with MIN6 prolif-1;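 active = proliferation increase above 40% at any of the four tested concentrations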
Each line names hits and unclear results; the compound was inactive in the other large screens (follow-up assays come after a bar, where shown).

Cc1cccc(C)c1NC(=O)C1(C)CSCC(=O)N1Cc1ccco1 (stereo not given)	none (no result: SR-BI uptake up, SR-BI HDL uptake, Calb FLC, Ins promoter up, MIN6 prolif-1)
CCc1ccc(NC(=O)CSc2nc3cc(C(=O)OC)ccc3c(=O)n2Cc2ccco2)cc1	none
CCOc1ccc(C(=O)N2CCN(C(=O)c3ccco3)CC2)cc1OCC	none
CCOC(=O)c1cnc(-n2nc(C)cc2C)nc1Nc1ccccc1OC	none (no result: SR-BI uptake up, SR-BI HDL uptake, HTR2A ag, Calb FLC, MIN6 prolif-1)
COc1ccc(N2CCN(C(=O)COC(=O)Cc3cccc(OC)c3)CC2)cc1	none (no result: Ins promoter up)
CC(=O)Nc1ccc(S(=O)(=O)NCC(=O)Nc2ccc3c(c2)OCO3)cc1	none (no result: Calb FLC, Ins promoter up)
CCOC(=O)c1c(C)[nH]c(C(=O)CN2CCN(CC)CC2)c1C	none (no result: SR-BI uptake up, SR-BI HDL uptake)
CCOC(=O)Cn1c(=O)n(Cc2ccco2)c(=O)c2ccc(C(=O)NC3CCCC3)cc21	MIN6 prolif-1 12 | MIN6 prolif-2 inactive
CC(=O)NCCc1nc2cc(NC(=O)COc3ccc(C)cc3)ccc2n1C	MIN6 prolif-1 9.2 (no result: SR-BI uptake up, SR-BI HDL uptake, Ins promoter up) | MIN6 prolif-2 inactive
Cc1cc(C)nc(NC(=NCCc2c[nH]c3ccccc23)NC(=O)c2ccco2)n1	SR-BI HDL uptake 71, MIN6 prolif-1 12 (no result: Ins promoter up) | MIN6 prolif-2 inactive
CCc1ccc(NS(=O)(=O)c2c(C(=O)N3CCCCCC3)c(C)n(C)c2C)cc1	none (no result: Ins promoter up)
CCC(C)(C(=O)NC1CCCC1)N(Cc1ccco1)C(=O)Cc1cccs1 (stereo not given)	MIN6 prolif-1 12 | MIN6 prolif-2 inactive
O/N=C/c1cn(-c2ccccc2)nn1	Calb FLC inconclusive, MIN6 prolif-1 7.6 | MIN6 prolif-2 inactive
CN(c1cccc(NC(=O)CN(c2ccc(F)cc2)S(C)(=O)=O)c1)S(C)(=O)=O	none
CN1C(=O)c2cccc3c(Cl)ccc(c23)C1=O	MIN6 prolif-1 6.9 | MIN6 prolif-2 inactive
c1ccc2c(N3CCCC3)nc(-c3ccncc3)nc2c1	MIN6 prolif-1 14 (no result: Ins promoter up) | MIN6 prolif-2 inactive
Oc1ccc2ccccc2c1/C=N/Nc1ccccc1	none
CCC(C)(C(=O)NC1CCCC1)N(Cc1ccco1)C(=O)c1ccc2c(c1)OCO2 (stereo not given)	MIN6 prolif-1 8.7 | MIN6 prolif-2 inactive
Cc1ccc2c(c1)cc(CN(Cc1ccc3c(c1)OCO3)C(=O)c1ccccc1)c1nnnn12	MIN6 prolif-1 8.0 | MIN6 prolif-2 inactive
O=C(c1cccc2ccccc12)n1nnc2ccccc21	MIN6 prolif-1 10 (no result: SR-BI uptake up, SR-BI HDL uptake, HTR2A ag, Ins promoter up) | MIN6 prolif-2 inactive
COCCCn1c(C(=O)NC2CCCCC2C)cc2c(=O)n3cccc(C)c3nc21 (stereo not given)	MIN6 prolif-1 4.9 (no result: Ins promoter up) | MIN6 prolif-2 inactive
COc1cc(NC(=O)CCc2c(C)noc2C)c(C(=O)O)cc1OC	none (no result: SR-BI uptake up, SR-BI HDL uptake, Calb FLC, Ins promoter up, MIN6 prolif-1)
COc1ccc(S(=O)(=O)N2CCCC2CNC(=O)C(=O)NCc2ccccc2Cl)cc1 (stereo not given)	none (no result: Ins promoter up)
COC(C(=O)Nc1ccnn1C1CCN(Cc2ccc(C)s2)CC1)c1ccccc1 (stereo not given)	MIN6 prolif-1 9.2 (no result: Ins promoter up) | MIN6 prolif-2 inactive
CCOC(=O)C1CCCCN1Cc1ccc(OC)c(OC)c1 (stereo not given)	MIN6 prolif-1 8.0 | MIN6 prolif-2 inactive
COc1nc(-c2ccncc2)nc2ccccc12	MIN6 prolif-1 6.2 (no result: Ins promoter up) | MIN6 prolif-2 inactive
CCc1ccc(NC(=O)c2noc3c2CCc2ccccc2-3)cc1	MIN6 prolif-1 7.2 (no result: Ins promoter up) | MIN6 prolif-2 inactive
CCCCCSc1nc(O)cc(=O)[nH]1	none
COc1ccc(S(=O)(=O)N2CCC(C(=O)NCC(=O)Nc3c(C)cccc3C)CC2)cc1OC	none (no result: Calb FLC, Ins promoter up, MIN6 prolif-1)
CCCCCc1ccc(CC(=O)N2CCOCC2)cc1	none (no result: Ins promoter up)
CC(C)c1nc2sc3c(c2c(=O)[nH]1)CC(C)(C)OC3	none (no result: Ins promoter up)
Cc1ccc(OCC(=O)N2CC3(C)CC2CC(C)(C)C3)cc1 (stereo not given)	MIN6 prolif-1 6.8 | MIN6 prolif-2 inactive
Cc1cc(C)c2sc(N(CCCN(C)C)C(=O)c3ccc(S(=O)(=O)N4CCc5ccccc5C4)cc3)nc2c1	none (no result: Ins promoter up)
